According to ChEMBL document CHEMBL1144395, “Design and synthesis of potent pyridazine inhibitors of p38 MAP kinase” (Bioorg Med Chem Lett, 2005):

Columns and labels:
THP-1 = assay: Inhibitory concentration against TNF-alpha production in THP-1 cells; format: functional, cell-based; details: Homo sapiens
Cell line = assay: Inhibitory concentration against LPS-induced release of TNF-alpha in human whole blood; format: functional, cell-based
[1] = Inhibitory activity against mitogen-activated protein kinase p38; parameters: species or system Homo sapiens
[2] = Inhibitory activity against c-Jun N-terminal kinase 3 (JNK3); parameters: species or system Homo sapiens
Mus musculus = species on record: Mus musculus; assay: Effective dose against murine LPS challenge model; format: functional
Procedure, shortened: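 Oral dosing to BALB/c mice (n = 5) 1 h before intravenous LPS ([…]); blood taken 90 min after LPS, serum TNF-α measured by ELISA; % inhibition = [(vehicle control − compound)/(vehicle control)] × 100; ED50 derived from this inhibition.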

Rattus norvegicus = species on record: Rattus norvegicus; assay: Effective dose against rat collagen-induced arthritis (CIA) model; format: functional

Compound	IC50 (THP-1) [nM]	IC50 (Cell line) [nM]	Ki [1] [nM]	Ki [2] [nM]	ED50 (Mus musculus) [mg/kg]	ED50 (Rattus norvegicus) [mg/kg]
N[C@H](CNc1cc(-c2ccncn2)c(-c2cccc(C(F)(F)F)c2)nn1)Cc1ccccc1	40.2	1830	56.2	> 10000	–	–
N[C@H](CNc1cc(-c2ccncc2)c(-c2cccc3ccccc23)nn1)Cc1ccccc1	50.1	165	7	735	–	–
N[C@H](CNc1cc(-c2ccncc2)c(-c2cccc3ccccc23)nn1)Cc1ccc(F)cc1	92.2	948	1.8	1060	–	–
O=C(CO)N1CCN(c2cc(-c3ccncc3)c(-c3cccc4ccccc34)nn2)C[C@@H]1Cc1ccccc1	552	–	31.8	72.5	–	–
O=C(CNc1nccc(-c2cc(C3CCNCC3)nnc2-c2cccc(C(F)(F)F)c2)n1)c1ccccc1	1290	–	709	> 10000	–	–
CC(C)C[C@H]1CN(c2cc(-c3ccncc3)c(-c3cccc4ccccc34)nn2)CCN1	63.6	547	29.7	650	–	–
CC(N)(CNc1cc(-c2ccncn2)c(-c2cccc(C(F)(F)F)c2)nn1)Cc1ccccc1 (centres undefined)	251	–	179	> 10000	–	–
c1ccc(C[C@H]2CN(c3cc(-c4ccncc4)c(-c4cccc5ccccc45)nn3)CCN2)cc1	67.6	240	7.3	160	1.28	2.7
O=C(CO)N[C@H](CNc1cc(-c2ccncc2)c(-c2cccc3ccccc23)nn1)Cc1ccccc1	661	–	65.9	211	–	–
CC(Nc1nccc(-c2cc(C3CCNCC3)nnc2-c2cccc(C(F)(F)F)c2)n1)c1ccc(F)cc1 (centres undefined)	93.4	–	10.2	> 10000	–	–

More lines, main results first:

IC50 (THP-1) [nM]	IC50 (Cell line) [nM]	Ki [1] [nM]	Ki [2] [nM]	Compound	ED50 (Mus musculus) [mg/kg]	ED50 (Rattus norvegicus) [mg/kg]
5.5	–	9.2	81.5	c1ccc(C[C@@H](CNc2cc(-c3ccncc3)c(-c3cccc4ccccc34)nn2)N2CCCC2)cc1	–	–
110	–	20.4	598	CC(C)N[C@H](CNc1cc(-c2ccncc2)c(-c2cccc3ccccc23)nn1)Cc1ccccc1	–	–
5.3	1560	1.6	1580	C[C@H](Nc1nccc(-c2cc(C3CCNCC3)nnc2-c2cccc(C(F)(F)F)c2)n1)c1ccccc1	–	–
21.5	5850	2.1	2970	C[C@H](Nc1cc(-c2cc(C3CCNCC3)nnc2-c2cccc(C(F)(F)F)c2)ccn1)c1ccccc1	–	–
1240	–	1770	> 10000	O=C(CNc1nccc(-c2cc(C3CCNCC3)nnc2-c2cccc(C(F)(F)F)c2)n1)c1ccc(F)cc1	–	–
